Data: article PMC10433104 (Journal of medicinal chemistry, 2023)

biological target: PDE4D7-S129D (PDE4D*) (Homo sapiens, UniProt Q08499, S190D); test: PDE4 enzyme inhibition assay; type: biochemical; conditions: ratio of IC50 for PDE4B* over that for PDE4D*
Summary of the method: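 Mutationally activated dimeric enzymes were used: PDE4D7-S129D (PDE4D*) and PDE4B1-S133D (PDE4B*). PDE4B served as the comparator for the PDE4 subtypes. Activity was read with a real-time coupled enzyme assay rather than a fluorescein-labelled cAMP substrate. An IC50 was obtained against each enzyme, and selectivity was taken as PDE4B* IC50 divided by PDE4D* IC50 (B/D ratio).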

Chain of PDE4D7-S129D (PDE4D*) (Q08499 1-748 isoform Q08499-11 S129D, species assumed): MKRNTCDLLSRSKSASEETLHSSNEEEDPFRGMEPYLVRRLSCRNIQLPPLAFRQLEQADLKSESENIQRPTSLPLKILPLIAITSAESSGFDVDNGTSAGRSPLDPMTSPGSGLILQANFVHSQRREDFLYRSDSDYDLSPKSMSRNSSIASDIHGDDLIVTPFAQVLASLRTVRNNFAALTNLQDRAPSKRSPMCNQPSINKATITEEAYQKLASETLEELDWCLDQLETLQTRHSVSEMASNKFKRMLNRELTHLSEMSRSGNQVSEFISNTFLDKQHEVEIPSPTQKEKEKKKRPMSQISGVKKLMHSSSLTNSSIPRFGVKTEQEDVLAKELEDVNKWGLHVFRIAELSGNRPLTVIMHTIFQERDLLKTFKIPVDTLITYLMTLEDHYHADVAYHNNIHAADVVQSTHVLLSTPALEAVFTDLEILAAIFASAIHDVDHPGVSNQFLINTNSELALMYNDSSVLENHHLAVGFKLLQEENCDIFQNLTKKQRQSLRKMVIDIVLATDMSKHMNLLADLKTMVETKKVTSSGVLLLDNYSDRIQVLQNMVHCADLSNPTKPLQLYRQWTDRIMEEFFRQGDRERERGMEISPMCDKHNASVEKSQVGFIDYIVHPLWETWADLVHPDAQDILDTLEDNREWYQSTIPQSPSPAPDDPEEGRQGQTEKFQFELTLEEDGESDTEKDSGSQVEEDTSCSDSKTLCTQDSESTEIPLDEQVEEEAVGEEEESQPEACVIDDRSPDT

Selectivity B/D | SMILES
>61 | FC(F)Oc1cccc(-c2nc(Cc3cn[nH]c3)ccc2OCc2ccccc2)c1 [Compound 57]
>649 | COc1ccc(Cn2cncn2)nc1-c1cccc(OC(F)F)c1 [Compound 32, 6-((1H-1,2,4-Triazol-1-yl)methyl)-2-(3-(difluoromethoxy)phenyl)3-methoxypyridine]
>15 | COc1cccc(-c2nc(Nc3cn[nH]c3)ccc2OC(F)F)c1 [Compound 20, 5-(Difluoromethoxy)-6-(3-methoxyphenyl)-N-(1H-pyrazol-4-yl)pyridin-2-amine]
>13 | Fc1ccc(Cc2cn[nH]c2)nc1-c1cccc(Cl)c1 [Compound 10, 6-((1H-Pyrazol-4-yl)methyl)-2-(3-chlorophenyl)-3-fluoropyridine]
>2519 | COc1ccc(Cc2ccc(CCO)cc2)nc1-c1cccc(OC(F)F)c1 [Compound 53, 2-(4-((6-(3-(Difluoromethoxy)phenyl)-5-methoxypyridin-2-yl)methyl)phenyl)ethan-1-ol]
>6 | COc1ccc(Oc2cn[nH]c2)nc1-c1cccc(OC(F)F)c1 [Compound 18, 6-((1H-Pyrazol-4-yl)oxy)-2-(3-(difluoromethoxy)phenyl)-3-methoxypyridine]
>472 | COc1ccc(Cn2ncnn2)nc1-c1cccc(OC(F)F)c1 [Compound 34, 6-((2H-Tetrazol-2-yl)methyl)-2-(3-(difluoromethoxy)phenyl)-3methoxypyridine]
>575 | COc1cccc(-c2nc(Cn3ncnn3)ccc2OC(F)F)c1 [Compound 47, 6-((2H-Tetrazol-2-yl)methyl)-3-(difluoromethoxy)-2-(3methoxyphenyl)pyridine]
>420 | COc1cccc(-c2nc(Cc3ccc(CCCO)cc3)ccc2OC(F)F)c1 [Compound 56, 3-(4-((5-(Difluoromethoxy)-6-(3-methoxyphenyl)pyridin-2-yl)methyl)phenyl)propan-1-ol]
>13 | COc1cccc(-c2nc(Cn3cnc(C(F)(F)F)n3)ccc2OC(F)F)c1 [Compound 44, 3-(Difluoromethoxy)-2-(3-methoxyphenyl)-6-((3-(trifluoromethyl)-1H-1,2,4-triazol-1-yl)methyl)pyridine]
>2 | COc1ccc(Nc2cn[nH]c2)nc1-c1cccc(C(F)(F)F)c1 [Compound 13, 5-Methoxy-N-(1H-pyrazol-4-yl)-6-(3-(trifluoromethyl)phenyl)pyridin-2-amine]
>57 | FC(F)Oc1cccc(-c2nc(Cn3ccnc3)ccc2OCc2ccccc2)c1 [Compound 59, 6-((1H-Imidazol-1-yl)methyl)-3-(benzyloxy)-2-(3(difluoromethoxy)phenyl)pyridine]
>13 | COc1ccc(Cn2cnc(C(F)(F)F)n2)nc1-c1cccc(OC(F)F)c1 [Compound 31, 2-(3-(Difluoromethoxy)phenyl)-3-methoxy-6-((3-(trifluoromethyl)-1H-1,2,4-triazol-1-yl)methyl)pyridine]
>27 | COc1cccc(-c2nc(COc3cn[nH]c3)ccc2OC(F)F)c1 [Compound 40, 6-(((1H-Pyrazol-4-yl)oxy)methyl)-3-(difluoromethoxy)-2-(3methoxyphenyl)pyridine]
>2 | COc1ccc(Cn2cccn2)nc1-c1cccc(F)c1 [Compound 24, 6-((1H-Pyrazol-1-yl)methyl)-2-(3-fluorophenyl)-3-methoxypyridine]
>238 | COc1cccc(-c2nc(Cn3cncn3)ccc2OC(F)F)c1 [Compound 45, 6-((1H-1,2,4-Triazol-1-yl)methyl)-3-(difluoromethoxy)-2-(3methoxyphenyl)pyridine]
>13 | FC(F)Oc1cccc(-c2nc(Cc3ccncc3)ccc2OCc2ccccc2)c1 [Compound 58, 3-(Benzyloxy)-2-(3-(difluoromethoxy)phenyl)-6-(pyridin-4ylmethyl)pyridine]
>621 | COc1ccc(Cc2ccc(CCCO)cc2)nc1-c1cccc(OC(F)F)c1 [Compound 54, 3-(4-((6-(3-(Difluoromethoxy)phenyl)-5-methoxypyridin-2-yl)methyl)phenyl)propan-1-ol]
